Assay results from different studies.
Each line is one published result; the experiments were not run side by side.
Target: Epithelial discoidin domain-containing receptor 1 (DDR1, Homo sapiens, UniProt Q08345)

With O=C(Nc1c[nH]nc1C(=O)NC1CCNCC1)c1cc(F)cc(F)c1 the remaining binding was 100% (binding; competition with immobilised ligand; 1 µM).
FC(F)(F)Oc1cccc(-c2cnc3ccc(-c4ccncc4)nn23)c1 has a remaining binding of 48% (cell-free assay; competition with immobilised ligand; 5 µM).
For CC(=O)c1c(NS(C)(=O)=O)c2cc(-c3ccc(Cl)cc3)c(-c3ccc(Cl)cc3Cl)nc2n(C)c1=O, the remaining binding was 100% (cell-free assay; competition with immobilised ligand; 1 µM).
The remaining binding of N[C@H]1CCN(c2nccc(-c3cnn4ncccc34)n2)C1 is reported as 100% (binding; 1 µM).
For COc1cnc(Nc2cccc(S(N)(=O)=O)c2)nc1N1CCN(c2ccccc2)C(=O)C1, the remaining binding was 100% (binding; competition with immobilised ligand; 1 µM).
The remaining binding of CC(=O)Nc1c(C(C)=O)c(=O)n(C)c2nc(-c3ccc(Cl)cc3Cl)c(-c3ccc(Cl)cc3)cc12 is reported as 100% (cell-free assay; competition with immobilised ligand; 1 µM).
O=C(c1ccc(Nc2nccc(-c3cc4ccccc4s3)n2)cc1)N1CCC(N2CCCC2)CC1 gave a remaining binding of 2.1% (binding; competition with immobilised ligand; 1 µM).
For C[C@@H](c1ccc(-n2cnc3c(N)ncnc32)cc1)N1CCc2nn(C)c(Cc3ccccc3)c2C1=O, the remaining binding was 8.9% (binding; competition with immobilised ligand; 0.1 µM).
The remaining binding of FC(F)(F)c1ccc2c(c1)nc(-c1cccnc1)n2C1CC1 is reported as 100% (cell-free assay; competition with immobilised ligand; 1 µM).
O=C(c1ccc(Nc2ncc(Cl)c(-c3cc4ccccc4s3)n2)cc1)N1CCC(N2CCCC2)CC1 has a remaining binding of 0.4% (binding; competition with immobilised ligand; 1 µM).
O=c1nc(-c2ccccn2)sc2ccccc12 gave a remaining binding of 85% (cell-free assay; competition with immobilised ligand; 1 µM).
For CN(C)c1ncc(F)c(-c2cnn3ncccc23)n1, the remaining binding was 89% (binding; 1 µM).
For Nc1ncc2c(n1)-c1c([nH]c3ccc(C#CC4CC4)cc13)CCCC2, the remaining binding was 100% (binding; competition with immobilised ligand; 1 µM).
With CN(c1nccc(-c2cnn3ncccc23)n1)C1CC1 the remaining binding was 80% (binding; 1 µM).
With CNC(=O)[C@@H]1CC[C@@H](n2c(-c3ccc4cnccc4c3)nc3ccc(C(=O)NCc4cccc(C(N)=O)c4)cc32)C1 the remaining binding was 100% (binding; competition with immobilised ligand; 1 µM).
For CN(CCCC(F)(F)F)c1nccc(-c2cnn3ncccc23)n1, the remaining binding was 100% (binding; 1 µM).
With Cc1cnc(Nc2ccc(C(=O)N3CCC(N4CCCC4)CC3)cc2)nc1-c1cc2ccccc2s1 the remaining binding was 0.1% (binding; competition with immobilised ligand; 1 µM).
CNC(=O)c1ccc(Nc2ncc(C(F)(F)F)c(NCc3nccnc3N(C)S(C)(=O)=O)n2)cc1 has a remaining binding of 100% (cell-free assay; competition with immobilised ligand; 0.1 µM).
With COc1ccnn2ncc(-c3ccnc(N(C)C)n3)c12 the remaining binding was 100% (binding; 1 µM).
With CC(C)(O)c1cncc(-c2nc3ccc(F)cc3n2C2CC2)c1 the remaining binding was 100% (cell-free assay; competition with immobilised ligand; 1 µM).
C[C@@H]1CCN(c2nccc(-c3cnn4ncccc34)n2)C1 has a remaining binding of 100% (binding; 1 µM).
